Laboratory results taken from ChEMBL document CHEMBL1811904, “Preventive oral treatment with resveratrol pro-prodrugs drastically reduce colon inflammation in rodents” (J Med Chem, 2010).
Active and inactive are the calls of the source. No cut-off for these calls is given here.

Assays:
[1] = Cytotoxicity against human CCD-18Co cells at >10 uM after 8 hrs by MTT assay; type: cell-based
CCD-18Co [2] = assay: Antiinflammatory activity in human CCD-18Co cells assessed inhibition of IL1beta-induced PGE2 production at 1 to 7.5 uM after 18 hrs; type: functional, cell-based
Mus musculus [3] = assay: (§1) Antiinflammatory activity in C57BL/6J mouse model of DSS-induced colon inflammation assessed as reduction in disease activity index at 2.1 mg/kg/day, po for 21 days followed by compound dosing for 8 days co-administered with DSS followed by 2.1 mg/kg/day, po dosing for 6 days in absence of DSS measured on days 29 and day 35; type: functional, organism-based
Outline: (§2)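 Diet supplemented at 2.1 mg/kg day for 21 days before 8 days of 1% DSS in sterilized drinking water ad libitum; n=10 per group. Body weight followed through DSS and recovery phases; DAI combines stool blood, stool consistency and weight loss. ANOVA with Tukey post-hoc, mean ± SD.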

Mus musculus [4] = assay: as §1, with “of colon MIG level” for “in disease activity index”, “35 by chemiluminescence assay” for “35”; type: functional, organism-based
Outline: (§3)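 After 21 days of chow with compound at 2.1 mg/kg day and 8 days of 1% DSS, distal colon mucosa (40 mg) homogenized in PBS with protease inhibitors and spun 15,000g, 30 min, 4 °C. Supernatants pooled per group to 300 µg protein and run on a 40-cytokine mouse inflammation antibody array. Chemiluminescent detection, densitometry; duplicate measurements.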

Mus musculus [5] = assay: as §1, with “of colon IL6 level” for “in disease activity index”, “35 by chemiluminescence assay” for “35”; type: functional, organism-based; outline: as §3
Mus musculus [6] = assay: as §1, with “morphological signs of cell damage” for “disease activity index”; type: functional, organism-based
Outline: (§4)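 Standard chow with compound at 2.1 mg/kg day for 21 days, then 1% DSS in sterilized drinking water ad libitum for the last 8 days (29 days total); n=10 per group, with control and DSS-only groups. Distal colon sections stained with hematoxylin and eosin and scored by Araki system: 0-4 each for surface epithelial loss, crypt destruction, inflammatory cell infiltration (max 12); mean ± SEM, Kruskal-Wallis then Mann-Whitney.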

Mus musculus [7] = assay: Effect on body weight in C57BL/6J mouse model of DSS-induced colon inflammation at 2.1 mg/kg/day, po for 21 days followed by compound dosing for 8 days co-administered with DSS followed by 2.1 mg/kg/day, po dosing for 6 days in absence of DSS measured on days 29 and day 35; type: functional, organism-based; outline: as §2
Mus musculus [8] = assay: Antiinflammatory activity in C57BL/6J mouse model of DSS-induced colon inflammation assessed as reduction in disease activity index at 2.1 mg/kg/day, po for 8 days co-administered with DSS measure on day 8; type: functional, organism-based
Outline: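 No pre-feeding: compound co-administered with 1% DSS in drinking water for 8 days at 2.1 mg/kg day; n=14 per group, with DSS-only and untreated control groups. DAI scored from stool blood, stool form and weight loss.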

Mus musculus [9] = assay: (§5) Increase in Bifidobacterial count in C57BL/6J mouse distal colon mucosa with DSS-induced colon inflammation at 2.1 mg/kg/day, po for 21 days followed by compound dosing for 8 days co-administered with DSS followed by 2.1 mg/kg/day, po dosing for 6 days in absence of DSS by fecal microbiota analysis relative to control; type: functional, organism-based
Outline: (§6)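 Fecal samples collected on days 0, 21 (before DSS) and 29 (after 8 days of 1% DSS) from mice fed 2.1 mg/kg day compound in chow. Bifidobacteria, lactobacilli, clostridia, enterobacteria and E. coli counted; ANOVA with Tukey post-hoc, mean ± SD.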

Mus musculus [10] = assay: as §1, with “of colon MIP1gamma level” for “in disease activity index”, “35 by chemiluminescence assay” for “35”; type: functional, organism-based; outline: as §3
CCD-18Co [11] = assay: Antiinflammatory activity in human CCD-18Co cells assessed as inhibition of IL1beta-induced PGE2 production at 2.5 to 25 uM after 18 hrs; type: functional, cell-based
Mus musculus [12] = assay: as §1, with “of colon TNFRp55 level” for “in disease activity index”, “35 by chemiluminescence assay” for “35”; type: functional, organism-based; outline: as §3
Mus musculus [13] = assay: as §5, with “Lactobacilli” for “Bifidobacterial”; type: functional, organism-based; outline: as §6
Mus musculus [14] = assay: as §1, with “preservation of mucosal architecture” for “reduction in disease activity index”; type: functional, organism-based; outline: as §4
Mus musculus [15] = assay: as §5, with “Clostridia” for “Bifidobacterial”; type: functional, organism-based; outline: as §6
CCD-18Co [16] = assay: Antiinflammatory activity in human CCD-18Co cells assessed inhibition of IL1beta-induced PGE2 production at 1 uM after 18 hrs; type: functional, cell-based
Caco-2 = assay: Metabolic stability in human Caco2 cells after 6 hrs by LC-MS-MS analysis; type: ADME, cell-based; conditions: caco-2, 6 h
Outline: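 Compounds incubated with human colon Caco-2 cells; cell media sampled at 6 h and analyzed by LC-MS-MS for parent compound and hydrolysis/conjugation products.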

Mus musculus [17] = assay: as §5, with “Reduction” for “Increase”, “Escherichia coli” for “Bifidobacterial”; type: functional, organism-based; outline: as §6
Stomach = assay: Stability in C57BL/6J mouse stomach at 84 mg/kg administered through intragastric route measured after 8 hrs by HPLC-MS-MS analysis; type: ADME, organism-based; parameters: dose 84 mg/kg, route intragastric; conditions: in vivo, po
Outline: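 Healthy mice given 84 mg/kg by intragastric probe in ethanol:water (5:95, v:v); n=24 per group, three killed at each of 0.25, 0.5, 1, 2, 4, 8, 12 and 24 h. Stomach contents analyzed by HPLC-MS-MS for parent compounds and metabolites; AUC and Cmax derived.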

In the case of `CCCCCCCCCCCCCCCC(=O)OC[C@H]1O[C@@H](Oc2cc(O)cc(/C=C/c3ccc(O)cc3)c2)[C@H](O)[C@@H](O)[C@@H]1O`, the Activity [1] is reported as “Toxic” and the inhibition (CCD-18Co [2]) is reported as “Active”.

In the case of `OC[C@H]1O[C@@H](Oc2cc(/C=C/c3ccc(O)cc3)cc(O[C@@H]3O[C@H](CO)[C@@H](O)[C@H](O)[C@H]3O)c2)[C@H](O)[C@@H](O)[C@@H]1O`, the Activity (Mus musculus [3]) is reported as “inactive”, the Activity (Mus musculus [4]) is reported as “Active” and the Activity (Mus musculus [5]) is reported as “Active”. The Activity (Mus musculus [6]) was “Active”, the Activity (Mus musculus [7]) was “inactive” and the Activity (Mus musculus [8]) was “inactive”. The Activity (Mus musculus [9]) was “inactive”, the Activity (Mus musculus [10]) was “Active” and the inhibition (CCD-18Co [11]) was “inactive”. For the same molecule, the Activity (Mus musculus [12]) was “Active”, the Activity (Mus musculus [13]) was “inactive” and the Activity (Mus musculus [14]) was “Active”.

With `OC[C@H]1O[C@@H](Oc2ccc(/C=C/c3cc(O)cc(O)c3)cc2)[C@H](O)[C@@H](O)[C@@H]1O` the inhibition (CCD-18Co [11]) was “Active”.

In the case of `Oc1ccc(/C=C/c2cc(O)cc(O)c2)cc1` [RESVERATROL], the Activity (Mus musculus [3]) is reported as “inactive”, the Activity (Mus musculus [15]) is reported as “Active” and the Activity (Mus musculus [4]) is reported as “Active”. For the same molecule, the Activity (Mus musculus [5]) was “Active”, the Activity (Mus musculus [6]) was “Active” and the Activity (Mus musculus [7]) was “inactive”. The Activity (Mus musculus [8]) was “inactive”, the Activity (Mus musculus [9]) was “inactive” and the Activity (Mus musculus [10]) was “Active”. For the same molecule, the inhibition (CCD-18Co [16]) was “Active”, the inhibition (CCD-18Co [11]) was “Active” and the Stability (Caco-2) was “Stable”. The Activity (Mus musculus [12]) was “Active”, the Activity (Mus musculus [17]) was “Active” and the Activity (Mus musculus [13]) was “inactive”. For the same molecule, the Activity (Mus musculus [14]) was “Active” and the Stability (Stomach) was “Stable”.

With `OC[C@H]1O[C@@H](Oc2cc(O)cc(/C=C/c3ccc(O)cc3)c2)[C@H](O)[C@@H](O)[C@@H]1O` the Activity (Mus musculus [3]) was “inactive”, the Activity (Mus musculus [4]) was “Active” and the Activity (Mus musculus [5]) was “Active”. The Activity (Mus musculus [6]) was “Active”, the Activity (Mus musculus [7]) was “inactive” and the Activity (Mus musculus [8]) was “inactive”. For the same molecule, the Activity (Mus musculus [9]) was “inactive”, the Activity (Mus musculus [10]) was “Active” and the inhibition (CCD-18Co [11]) was “inactive”. For the same molecule, the Activity (Mus musculus [12]) was “Active”, the Activity (Mus musculus [13]) was “inactive” and the Activity (Mus musculus [14]) was “Active”.

For `CCCCCCCCCCCCCCCCCC(=O)OC[C@H]1O[C@@H](Oc2cc(O)cc(/C=C/c3ccc(O)cc3)c2)[C@H](O)[C@@H](O)[C@@H]1O`, the Activity [1] was “Toxic” and the inhibition (CCD-18Co [2]) was “Active”.

For `CCCC(=O)OC[C@H]1O[C@@H](Oc2cc(O)cc(/C=C/c3ccc(O)cc3)c2)[C@H](O)[C@@H](O)[C@@H]1O`, the Activity (Mus musculus [3]) was “Active”, the Activity (Mus musculus [15]) was “Active” and the Activity (Mus musculus [4]) was “Active”. The Activity (Mus musculus [5]) was “Active”, the Activity (Mus musculus [6]) was “Active” and the Activity (Mus musculus [7]) was “Active”. The Activity (Mus musculus [8]) was “inactive”, the Activity (Mus musculus [9]) was “Active” and the Activity (Mus musculus [10]) was “Active”. For the same molecule, the Stability (Caco-2) was “Stable”, the Activity (Mus musculus [12]) was “Active” and the Activity (Mus musculus [17]) was “Active”. For the same molecule, the Activity (Mus musculus [13]) was “Active”, the Activity (Mus musculus [14]) was “Active” and the inhibition (CCD-18Co [2]) was “Active”.

In the case of `OC[C@H]1O[C@@H](Oc2ccc(/C=C/c3cc(O)cc(O[C@@H]4O[C@H](CO)[C@@H](O)[C@H](O)[C@H]4O)c3)cc2)[C@H](O)[C@@H](O)[C@@H]1O`, the inhibition (CCD-18Co [11]) is reported as “inactive”.

In the case of `CCCCCCCC(=O)OC[C@H]1O[C@@H](Oc2cc(O)cc(/C=C/c3ccc(O)cc3)c2)[C@H](O)[C@@H](O)[C@@H]1O`, the Activity (Mus musculus [3]) is reported as “Active”, the Activity (Mus musculus [15]) is reported as “Active” and the Activity (Mus musculus [4]) is reported as “Active”. For the same molecule, the Activity (Mus musculus [5]) was “Active”, the Activity (Mus musculus [6]) was “Active” and the Activity (Mus musculus [7]) was “Active”. For the same molecule, the Activity (Mus musculus [8]) was “inactive”, the Activity (Mus musculus [9]) was “Active” and the Activity (Mus musculus [10]) was “Active”. The Stability (Caco-2) was “Stable”, the Activity (Mus musculus [12]) was “Active” and the Activity (Mus musculus [17]) was “Active”. For the same molecule, the Activity (Mus musculus [13]) was “Active”, the Activity (Mus musculus [14]) was “Active” and the inhibition (CCD-18Co [2]) was “Active”.

For `CCCCCCCCCCCC(=O)OC[C@H]1O[C@@H](Oc2cc(O)cc(/C=C/c3ccc(O)cc3)c2)[C@H](O)[C@@H](O)[C@@H]1O`, the Activity [1] was “Toxic” and the inhibition (CCD-18Co [2]) was “Active”.
